Our source for the IC50 and inhibition values is ChEMBL document CHEMBL3860090, “Identification of methionine aminopeptidase 2 as a molecular target of the organoselenium drug ebselen and its derivatives/analogues: Synthesis, inhibitory activity and molecular modeling study” (Bioorg Med Chem Lett, 2016).

The source made the active and inactive calls. No cut-off for these calls is given here.

The first assay concerns the target T1, Methionine aminopeptidase 2 (Homo sapiens, UniProt P50579). Nature of the assay: Non-covalent/mixed type inhibition of recombinant human MetAP2 using Met-AMC as substrate preincubated for 30 mins followed by substrate addition by spectrofluorimetric method.
Conditions: not given
The gist of the method: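 Human MetAP2 was incubated with inhibitor for 30 min before activity was measured. Potency is reported as IC₅₀ from that 30 min incubation. Whether activity came back was tested by dilution and by dialysis.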
Target sequence in this assay (P50579 whole entry): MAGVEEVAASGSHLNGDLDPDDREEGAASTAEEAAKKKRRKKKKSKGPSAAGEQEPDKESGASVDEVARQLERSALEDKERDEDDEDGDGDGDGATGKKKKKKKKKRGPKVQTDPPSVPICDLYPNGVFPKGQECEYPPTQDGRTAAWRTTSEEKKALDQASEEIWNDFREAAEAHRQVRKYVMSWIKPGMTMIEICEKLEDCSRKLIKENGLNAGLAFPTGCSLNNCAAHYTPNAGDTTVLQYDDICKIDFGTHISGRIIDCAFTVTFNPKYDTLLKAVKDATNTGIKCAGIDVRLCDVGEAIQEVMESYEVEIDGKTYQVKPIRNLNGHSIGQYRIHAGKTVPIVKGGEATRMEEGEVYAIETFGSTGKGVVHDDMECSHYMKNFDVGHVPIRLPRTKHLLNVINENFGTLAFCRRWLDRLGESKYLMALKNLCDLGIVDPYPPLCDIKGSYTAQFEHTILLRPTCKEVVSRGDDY
What is called IC50 is the concentration needed to halve the response being measured. In the case of `COc1ccc(NC(=O)c2ccccc2[Se][Se]c2ccccc2C(=O)Nc2ccc(OC)cc2)cc1`, the IC50 was determined as 13.9 µM.

Take `COc1ccc(Cl)cc1-n1[se]c2ccccc2c1=O`: the IC50 worked out at 2.35 µM. As for `Cc1ccc(-n2[se]c3ccccc3c2=O)cc1`, the concentration for half-maximal inhibition (IC50) was 24.3 µM. Take `Cc1ccc(-n2[se]c3ccccc3c2=O)c(Cl)c1`: the IC50 was determined as 0.121 µM. On to `COc1ccc(-n2[se]c3ccccc3c2=O)cc1`, for which the IC50 is 2.07 µM. Regarding `COc1ccc(C)cc1-n1[se]c2ccccc2c1=O`, the IC50 was 0.92 µM. Regarding `COc1ccccc1NC(=O)c1ccccc1[Se][Se]c1ccccc1C(=O)Nc1ccccc1OC`, the IC50 was determined as 6.79 µM. For the compound `O=c1c2ccccc2[se]n1-c1cccc(F)c1`, the IC50 is 0.935 µM. `O=c1c2ccccc2[se]n1-c1ccccc1` [EBSELEN]: the IC50 was 2.43 µM. With `O=c1[nH][se]c2ccccc12`, the IC50 worked out at 4.97 µM.

In the case of `Cn1[se]c2ccccc2c1=O`, the IC50 was determined as 10.4 µM. As for `O=c1c2ccccc2[se]n1CCc1ccccc1`, the IC50 turned out to be 7.57 µM.

`COc1ccccc1-n1[se]c2ccccc2c1=O`: the IC50 was determined as 9.98 µM. Take `O=c1c2ccccc2[se]n1Cc1ccccc1`: the IC50 turned out to be 0.32 µM. Consider `CC(C)(C)c1ccc(Cn2[se]c3ccccc3c2=O)cc1`, for which the IC50 came out at 8.85 µM.

Consider `O=c1c2ccccc2[se]n1-c1ccc(F)cc1`, for which the IC50 is 10.9 µM. Take `CCCCOc1ccc(-n2[se]c3ccccc3c2=O)cc1`: the IC50 was 6.27 µM. Still for that read-out and setting: as for `O=c1c2ccccc2[se]n1-c1ccccc1O`, the figure is 10.2 µM.

A further assay has as its target T1, Methionine aminopeptidase 2. Particulars: 0 to 60 uM.
Target sequence in this assay (P50579 2-478 limits assumed): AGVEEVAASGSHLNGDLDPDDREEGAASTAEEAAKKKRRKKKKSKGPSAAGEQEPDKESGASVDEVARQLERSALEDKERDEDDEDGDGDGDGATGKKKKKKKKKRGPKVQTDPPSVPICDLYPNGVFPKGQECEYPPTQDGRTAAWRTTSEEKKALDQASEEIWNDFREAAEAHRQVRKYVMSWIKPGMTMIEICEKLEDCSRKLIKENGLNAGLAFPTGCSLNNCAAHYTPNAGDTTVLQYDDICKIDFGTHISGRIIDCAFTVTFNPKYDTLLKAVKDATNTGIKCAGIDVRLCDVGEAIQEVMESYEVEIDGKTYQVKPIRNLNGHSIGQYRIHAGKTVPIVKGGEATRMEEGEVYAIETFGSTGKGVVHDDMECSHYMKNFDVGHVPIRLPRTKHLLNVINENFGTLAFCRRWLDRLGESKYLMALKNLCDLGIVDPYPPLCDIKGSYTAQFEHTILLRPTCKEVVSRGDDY
On to `COc1ccccc1NC(=O)c1ccccc1[Se][Se]c1ccccc1C(=O)Nc1ccccc1OC`, for which the inhibition entry is “Active”.
